Assay results published in ChEMBL document CHEMBL4038330, “Discovery of Potent Orally Active Protease-Activated Receptor 1 (PAR1) Antagonists Based on Andrographolide” (J Med Chem, 2017).

Key:
[1] = tested on: collagen-stimulated platelet aggregation; assay: Toxicity in guinea pig assessed as inhibition of collagen-stimulated platelet aggregation at 10 mg/kg, po pretreated for 2 hrs followed by collagen stimulation measured after 5 mins; format: organism-based, Cavia porcellus; conditions: in vivo
Cavia porcellus [2] = assay: In vivo antagonist activity at PAR1 in guinea pig assessed as inhibition of thrombin-stimulated platelet aggregation at 10 mg/kg, po pretreated for 2 hrs followed by thrombin stimulation measured after 5 mins; format: functional
Cavia porcellus [3] = assay: In vivo antagonist activity at PAR1 in guinea pig assessed as inhibition of TRAP-stimulated platelet aggregation at 10 mg/kg, po pretreated for 2 hrs followed by TRAP stimulation measured after 5 mins; format: functional
[4] = tested on: ADP-stimulated platelet aggregation; assay: Toxicity in guinea pig assessed as inhibition of ADP-stimulated platelet aggregation at 10 mg/kg, po pretreated for 2 hrs followed by ADP stimulation measured after 5 mins; format: organism-based, Cavia porcellus; conditions: in vivo
[5] = target: T1, Proteinase-activated receptor 1 (Homo sapiens, UniProt P25116); assay: Antagonist activity at human PAR1 expressed in HEK293 cells co-expressing Galpha15 assessed as inhibition of haTRAP-induced calcium mobilization preincubated for 15 mins followed by haTRAP addition by calcium-4 dye based FLIPR assay; format: functional, cell-based
T1 sequence (P25116 whole entry): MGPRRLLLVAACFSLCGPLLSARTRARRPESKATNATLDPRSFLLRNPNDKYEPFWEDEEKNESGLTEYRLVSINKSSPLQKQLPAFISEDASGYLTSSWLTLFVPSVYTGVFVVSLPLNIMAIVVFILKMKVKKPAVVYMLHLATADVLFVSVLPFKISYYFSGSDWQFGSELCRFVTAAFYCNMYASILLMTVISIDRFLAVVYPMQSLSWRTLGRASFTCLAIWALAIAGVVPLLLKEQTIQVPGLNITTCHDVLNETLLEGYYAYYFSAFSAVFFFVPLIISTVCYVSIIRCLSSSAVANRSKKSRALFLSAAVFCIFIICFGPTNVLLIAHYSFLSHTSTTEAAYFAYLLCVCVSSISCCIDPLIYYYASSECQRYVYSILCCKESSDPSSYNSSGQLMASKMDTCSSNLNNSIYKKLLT

Rattus norvegicus = assay: AUC (0 to infinity) in Wistar rat assessed as (1S,2S,4aS,5S,6R,8aR)-1-((E)-2-(5-(3-Fluorophenyl)pyridin-2-yl)vinyl)-6-hydroxy-5,8a-dimethyloctahydro-1H-spiro[naphthalene-2,2'-oxirane]-5-carboxylic acid level in plasma at 10 mg/kg, po administered as single dose at 3 hrs post dose by LC-MS/MS analysis; format: ADME, organism-based; design: dose 10 mg/kg, route oral, time infinity; conditions: in vivo
Plasma [6] = assay: Drug metabolism in Wistar rat plasma assessed as [M1-CH2-2H] metabolite formation at 10 mg/kg, po administered as single dose measured at 3 hrs post dose by LC-HRMS analysis; format: ADME, organism-based; conditions: in vivo
Outline: (§1)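 Rats dosed orally at 10 mg/kg or 5 mg/kg. Plasma taken at 3.0 h after dosing. Parent and metabolites detected by extracted ion chromatograms.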

Plasma [7] = assay: Stability in Wistar rat assessed as parent compound level in plasma at 10 mg/kg, po administered as single dose measured at 3 hrs post dose by LC-HRMS analysis; format: ADME, organism-based; conditions: in vivo; outline: as §1
Plasma [8] = assay: Drug metabolism in Wistar rat plasma assessed as [M1+O] metabolite formation at 10 mg/kg, po administered as single dose measured at 3 hrs post dose by LC-HRMS analysis; format: ADME, organism-based; conditions: in vivo; outline: as §1
Plasma [9] = assay: Drug metabolism in Wistar rat plasma assessed as [M1-2H] metabolite formation at 10 mg/kg, po administered as single dose measured at 3 hrs post dose by LC-HRMS analysis; format: ADME, organism-based; conditions: in vivo; outline: as §1
[10] = AUC (0 to infinity) in Wistar rat plasma at 10 mg/kg, po administered as single dose administered as single dose at 3 hrs post dose by LC-MS/MS analysis; format: ADME, organism-based; design: dose 10 mg/kg, route oral, time infinity
Plasma [11] = assay: Drug metabolism in Wistar rat plasma assessed as [M1-2H+O] metabolite formation at 10 mg/kg, po administered as single dose measured at 3 hrs post dose by LC-HRMS analysis; format: ADME, organism-based; conditions: in vivo; outline: as §1
Plasma [12] = assay: Drug metabolism in Wistar rat plasma assessed as (1S,2S,4aS,5S,6R,8aR)-1-((E)-2-(5-(3-Fluorophenyl)pyridin-2-yl)vinyl)-6-hydroxy-5,8a-dimethyloctahydro-1H-spiro[naphthalene-2,2'-oxirane]-5-carboxylic acid metabolite formation at 10 mg/kg, po administered as single dose measured at 3 hrs post dose by LC-HRMS analysis; format: ADME, organism-based; conditions: in vivo; outline: as §1
Plasma [13] = assay: Drug metabolism in Wistar rat plasma assessed as [M0-2H] metabolite formation at 10 mg/kg, po administered as single dose measured at 3 hrs post dose by LC-HRMS analysis; format: ADME, organism-based; conditions: in vivo; outline: as §1
Plasma [14] = assay: Drug metabolism in Wistar rat plasma assessed as [M0+O] metabolite formation at 10 mg/kg, po administered as single dose measured at 3 hrs post dose by LC-HRMS analysis; format: ADME, organism-based; conditions: in vivo; outline: as §1
Plasma [15] = assay: Drug metabolism in Wistar rat plasma assessed as [M0-CH2+O] metabolite formation at 10 mg/kg, po administered as single dose measured at 3 hrs post dose by LC-HRMS analysis; format: ADME, organism-based; conditions: in vivo; outline: as §1
Plasma [16] = assay: Drug metabolism in Wistar rat plasma assessed as [M0-CH2] metabolite formation at 10 mg/kg, po administered as single dose measured at 3 hrs post dose by LC-HRMS analysis; format: ADME, organism-based; conditions: in vivo; outline: as §1
Plasma [17] = assay: Drug metabolism in Wistar rat plasma assessed as [M0+H2O] metabolite formation at 10 mg/kg, po administered as single dose measured at 3 hrs post dose by LC-HRMS analysis; format: ADME, organism-based; conditions: in vivo; outline: as §1

SMILES	inhibition at 5 min [1] [%]	inhibition in vivo at 10 mg/kg (Cavia porcellus [2]) [%]	inhibition in vivo at 10 mg/kg (Cavia porcellus [3]) [%]	inhibition at 5 min [4] [%]	IC50 [5] [µM]	AUC (Rattus norvegicus) [ng·h/mL]	Drug metabolism (Plasma [6])	Stability (Plasma [7])	Drug metabolism (Plasma [8])	Drug metabolism (Plasma [9])	AUC(0-inf) [10] [ng·h/mL]	Drug metabolism (Plasma [11])	Drug metabolism (Plasma [12])	Drug metabolism (Plasma [13])	Drug metabolism (Plasma [14])	Drug metabolism (Plasma [15])	Drug metabolism (Plasma [16])	Drug metabolism (Plasma [17])
CCOC(=O)N[C@@H]1CC[C@@H]2[C@@H](C1)C[C@H]1C(=O)O[C@H](C)[C@H]1[C@H]2/C=C/c1ccc(-c2cccc(F)c2)cn1 [VORAPAXAR]	0.9	93.4	98.3	3	0.064													
COC(=O)[C@]1(C)[C@H](O)CC[C@@]2(C)[C@H](/C=C/c3ccc(-c4cccc(F)c4)cn3)[C@@]3(CC[C@@H]21)CO3					7	8412.7	Metabolite_Detected	Unstable	Metabolite_Detected	Metabolite_Detected	269	Metabolite_Detected	Metabolite_Detected					
C[C@]1(CO)[C@H]2CC[C@@]3(CO3)[C@@H](/C=C/c3ccc(-c4cccc(F)c4)cn3)[C@]2(C)CC[C@H]1O					9.1			Unstable					Metabolite_Detected	Metabolite_Detected	Metabolite_Detected	Metabolite_Detected	Metabolite_Detected	Metabolite_Detected
